For data set [1], the target named is T1, Substance-P receptor (Homo sapiens, UniProt P25103). Put plainly: Displacement of [125I]SP from human NK1 receptor expressed in CHO cells. It is filed as cell-based. (In general: Loss of bound radioactivity is the signal in a displacement assay; it reports binding, not function.)
Data set [2] relates to Gerbil, jird. Put plainly: Inhibition of agonist-induced foot tapping in iv dosed gerbil. It is filed as functional. Particulars: Meriones. In a few lines: (§1)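 Gerbils received the test compound by iv infusion, followed by a central (icv) injection of an NK1 agonist at a set time after infusion (0, 4 or 24 h). The agonist-induced foot-tapping response was monitored for blockade. Results are reported as % inhibition at a single dose (mpk) or as ED50.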

Data set [3] concerns Gerbil, jird. In words: Inhibition of agonist-induced foot tapping in iv dosed gerbil after 24 hrs. Conditions: Meriones. It is filed as functional. A digest of the protocol: as §1
The target in the next data set is Cytochrome P450 3A4 (Homo sapiens, UniProt P08684). Put plainly: Inhibition of human CYP3A4. It is filed as ADME.
For the next data set, the target named is Cytochrome P450 2C9 (Homo sapiens, UniProt P11712). Put plainly: Inhibition of human CYP2C9. Type of data set: ADME.
In another data set the target is Cytochrome P450 2D6 (Homo sapiens, UniProt P10635). Put plainly: Inhibition of human CYP2D6. Type of data set: ADME.
Data set [4] concerns the target T1, Substance-P receptor. In words: Displacement of [125I]SP from human NK1 receptor expressed in CHO cells in presence of 50% human serum. It is filed as cell-based.
In data set [5] the test system is Gerbil, jird. In words: Inhibition of agonist-induced foot tapping in gerbil at 6 mpk, iv after 24 hrs. Particulars: Meriones. Type of data set: functional. A digest of the protocol:
as §1

Data set [6] relates to Gerbil, jird. In words: Inhibition of agonist-induced foot tapping in gerbil at 2 mpk, iv after 24 hrs. Type of data set: functional. Conditions: Meriones, 4 h, in the assay text read “after 4 hrs” for “after 24 hrs”. A digest of the protocol: as §1
In data set [7] the test system is Gerbil, jird. In words: Inhibition of agonist-induced foot tapping in gerbil at 3 mpk, iv after 24 hrs. Type of data set: functional. Conditions: Meriones. In a few lines: as §1
Data set [8] in a line: Half life in rat. Type of data set: ADME, organism-based. Particulars: in vivo.

T1 sequence (P25103 whole entry, the tested form may be a part): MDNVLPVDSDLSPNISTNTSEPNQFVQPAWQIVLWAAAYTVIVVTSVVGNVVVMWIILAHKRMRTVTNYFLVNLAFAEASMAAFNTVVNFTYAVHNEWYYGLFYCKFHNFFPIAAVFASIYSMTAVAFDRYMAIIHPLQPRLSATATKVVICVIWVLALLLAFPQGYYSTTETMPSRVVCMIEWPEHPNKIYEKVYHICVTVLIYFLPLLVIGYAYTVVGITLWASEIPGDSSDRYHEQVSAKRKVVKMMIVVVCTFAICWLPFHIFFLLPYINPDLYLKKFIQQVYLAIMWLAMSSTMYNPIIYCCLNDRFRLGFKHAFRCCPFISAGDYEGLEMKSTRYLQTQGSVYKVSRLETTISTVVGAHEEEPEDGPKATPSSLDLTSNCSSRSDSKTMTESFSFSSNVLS
Chain of Cytochrome P450 2D6 (P10635 whole entry): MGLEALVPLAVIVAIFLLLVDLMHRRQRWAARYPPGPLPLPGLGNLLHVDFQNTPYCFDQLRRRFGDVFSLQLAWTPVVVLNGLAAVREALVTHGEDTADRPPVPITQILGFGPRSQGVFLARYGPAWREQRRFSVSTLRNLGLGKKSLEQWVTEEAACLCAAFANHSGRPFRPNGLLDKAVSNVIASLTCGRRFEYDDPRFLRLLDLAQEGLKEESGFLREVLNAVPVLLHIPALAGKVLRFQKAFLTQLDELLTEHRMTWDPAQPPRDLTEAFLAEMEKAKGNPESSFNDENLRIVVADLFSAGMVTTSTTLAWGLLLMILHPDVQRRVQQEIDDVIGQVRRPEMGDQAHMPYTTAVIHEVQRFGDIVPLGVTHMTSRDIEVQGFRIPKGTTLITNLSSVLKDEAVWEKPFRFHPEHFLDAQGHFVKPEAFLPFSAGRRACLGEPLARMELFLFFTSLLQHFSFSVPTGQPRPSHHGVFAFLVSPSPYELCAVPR
Chain of Cytochrome P450 2C9 (P11712 whole entry): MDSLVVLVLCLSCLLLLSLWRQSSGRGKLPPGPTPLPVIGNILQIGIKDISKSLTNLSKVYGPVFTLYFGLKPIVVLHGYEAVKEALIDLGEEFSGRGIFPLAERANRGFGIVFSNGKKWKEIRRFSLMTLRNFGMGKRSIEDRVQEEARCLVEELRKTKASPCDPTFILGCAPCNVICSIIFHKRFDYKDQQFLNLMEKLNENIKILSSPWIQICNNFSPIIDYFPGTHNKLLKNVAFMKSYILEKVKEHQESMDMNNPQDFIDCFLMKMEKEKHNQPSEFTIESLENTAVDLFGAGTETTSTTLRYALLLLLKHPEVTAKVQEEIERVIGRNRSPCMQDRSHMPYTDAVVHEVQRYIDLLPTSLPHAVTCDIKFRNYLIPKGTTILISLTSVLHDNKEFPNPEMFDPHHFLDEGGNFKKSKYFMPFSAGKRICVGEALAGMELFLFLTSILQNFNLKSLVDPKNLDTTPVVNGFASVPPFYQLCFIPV
Chain of Cytochrome P450 3A4 (P08684 whole entry): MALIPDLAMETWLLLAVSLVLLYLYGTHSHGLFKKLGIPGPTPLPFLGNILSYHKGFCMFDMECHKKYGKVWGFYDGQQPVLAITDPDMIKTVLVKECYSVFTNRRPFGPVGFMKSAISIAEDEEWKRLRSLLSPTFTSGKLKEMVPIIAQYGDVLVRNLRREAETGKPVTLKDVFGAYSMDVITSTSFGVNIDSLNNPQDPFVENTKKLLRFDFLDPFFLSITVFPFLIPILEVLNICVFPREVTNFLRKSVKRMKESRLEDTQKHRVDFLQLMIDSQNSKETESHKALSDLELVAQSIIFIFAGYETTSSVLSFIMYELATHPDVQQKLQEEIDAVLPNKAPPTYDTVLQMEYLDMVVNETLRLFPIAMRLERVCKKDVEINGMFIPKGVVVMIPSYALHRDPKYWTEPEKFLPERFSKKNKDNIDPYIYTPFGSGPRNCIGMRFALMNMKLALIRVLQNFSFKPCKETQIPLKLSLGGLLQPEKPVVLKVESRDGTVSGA

Consider `CN(Cc1cc(C(F)(F)F)cc(C(F)(F)F)c1)C(=O)[C@H]1CN(C(=O)NC2CCCCC2)C[C@@H]1c1ccccc1`, for which, at Substance-P receptor [1], the half-inhibitory concentration (IC50) stood at 0.79 nM.

For `CN(Cc1cc(C(F)(F)F)cc(C(F)(F)F)c1)C(=O)[C@H]1CN(C(=O)C2CCNCC2)C[C@@H]1c1ccccc1`, at Substance-P receptor [1], the IC50 was 4.1 nM.

Regarding `Cc1cnc(C(=O)N2C[C@H](C(=O)N(C)Cc3cc(C(F)(F)F)cc(C(F)(F)F)c3)[C@@H](c3ccc(F)cc3C)C2)cn1`, the ED50 was 6 mg/kg in the data set with Gerbil, jird [2] and 6 mg/kg with Gerbil, jird [3]. In addition, the IC50 on Cytochrome P450 3A4 was 11000 nM; against Cytochrome P450 2C9, 43000 nM; on Cytochrome P450 2D6 it was 73000 nM; at Substance-P receptor [1], 0.09 nM; at Substance-P receptor [4], 8 nM.

Consider `CN(Cc1cc(C(F)(F)F)cc(C(F)(F)F)c1)C(=O)[C@H]1CN(C(=O)c2cncnc2)C[C@@H]1c1ccccc1`, for which the 50% inhibitory concentration (IC50) at Substance-P receptor [1] came out at 24 nM.

The compound `CC(=O)N1CCC(C(=O)N2C[C@H](C(=O)N(C)Cc3cc(C(F)(F)F)cc(C(F)(F)F)c3)[C@H](c3ccccc3)C2)CC1` displayed an IC50 on Substance-P receptor [1] of 3.7 nM.

Turning to `CC(=O)N1CCC(C(=O)N2C[C@@H](C(=O)N(C)Cc3cc(C(F)(F)F)cc(C(F)(F)F)c3)[C@H](c3ccccc3)C2)CC1`, the IC50 at Substance-P receptor [1] is 0.97 nM.

Regarding `CC(C)(C)OC(=O)N1CC[C@H](c2ccccc2)[C@@H](C(=O)NCc2cc(C(F)(F)F)cc(C(F)(F)F)c2)C1`, the IC50 on Substance-P receptor [1] amounted to 450 nM.

Consider `CN(Cc1cc(C(F)(F)F)cc(C(F)(F)F)c1)C(=O)[C@H]1CN(C(=O)OC(C)(C)C)C[C@@H]1c1ccccc1`, for which the IC50 on Substance-P receptor [1] was 11 nM.

In turn, `CN(Cc1cc(C(F)(F)F)cc(C(F)(F)F)c1)C(=O)[C@H]1CN(C(=O)C2CCCCC2)C[C@@H]1c1ccccc1` yielded an IC50 on Substance-P receptor [1] of 0.68 nM.

`Cc1cnc(C(=O)N2C[C@H](C(=O)N(C)Cc3cc(C(F)(F)F)cc(C(F)(F)F)c3)[C@@H](c3ccccc3)C2)cn1` returned an IC50 at Substance-P receptor [1] of 0.58 nM.

On to `CC(C)(C)OC(=O)N1C[C@H](C(=O)NCc2cc(C(F)(F)F)cc(C(F)(F)F)c2)[C@@H](c2ccccc2)C1`, for which the IC50 at Substance-P receptor [1] is 142 nM.

In the case of `CC(=O)N1CCC(C(=O)N2C[C@H](C(=O)N(C)C(C)(C)c3cc(C(F)(F)F)cc(C(F)(F)F)c3)[C@@H](c3ccc(F)cc3C)C2)CC1`, the IC50 on Cytochrome P450 3A4 was 49000 nM; against Cytochrome P450 2C9, above 100000 nM; against Cytochrome P450 2D6, 57000 nM; on Substance-P receptor [1] it was 0.05 nM; on Substance-P receptor [4], 0.51 nM. This compound also had an inhibition in vivo at 6 mg/kg in the data set with Gerbil, jird [5] of 2%. For the same compound, the inhibition in vivo at 2 mg/kg in the data set with Gerbil, jird [6] is 100%.

Consider `CC(=O)N1CCC(C(=O)N2C[C@H](C(=O)N(C)Cc3cc(C(F)(F)F)cc(C(F)(F)F)c3)[C@@H](c3ccc(F)cc3C)C2)CC1`, for which the IC50 was determined as 11000 nM at Cytochrome P450 3A4; 69000 nM at Cytochrome P450 2C9; 92000 nM at Cytochrome P450 2D6; 0.05 nM at Substance-P receptor [1]; 0.21 nM on Substance-P receptor [4]. For the same compound, the inhibition in vivo at 6 mg/kg with Gerbil, jird [5] worked out at 24%. The compound also had an inhibition in vivo at 2 mg/kg in the data set with Gerbil, jird [6] of 100%.

As for `CC(=O)N1CCC(C(=O)N2C[C@H](c3nc(C(C)(C)c4cc(C(F)(F)F)cc(C(F)(F)F)c4)no3)[C@@H](c3ccc(F)cc3C)C2)CC1`, in the data set on Gerbil, jird [5], testing at 6 mg/kg gave an inhibition in vivo of 1%. Also, the inhibition in vivo at 2 mg/kg with Gerbil, jird [6] came to 92%. For the same compound, the half-maximal inhibitory concentration (IC50) at Substance-P receptor [1] was 0.07 nM; at Substance-P receptor [4], 2.8 nM.

As to `CC(=O)N1CCC(C(=O)N2C[C@@H](c3nc(C(C)(C)c4cc(C(F)(F)F)cc(C(F)(F)F)c4)no3)[C@H](c3ccc(F)cc3C)C2)CC1`, the inhibition in vivo at 6 mg/kg in the data set on Gerbil, jird [5] was found to be 1%. The IC50 was 0.17 nM on Substance-P receptor [1] and 20 nM at Substance-P receptor [4].

With `CC(=O)N1CCC(C(=O)N2C[C@H](c3noc(C(C)(C)c4cc(C(F)(F)F)cc(C(F)(F)F)c4)n3)[C@@H](c3ccc(F)cc3C)C2)CC1`, the IC50 on Cytochrome P450 3A4 came to 100000 nM; on Cytochrome P450 2C9, 9000 nM; against Cytochrome P450 2D6, 63000 nM; on Substance-P receptor [1], 0.07 nM; on Substance-P receptor [4], 6 nM.

In the case of `CC(=O)N1CCC(C(=O)N2C[C@@H](c3noc(C(C)(C)c4cc(C(F)(F)F)cc(C(F)(F)F)c4)n3)[C@H](c3ccc(F)cc3C)C2)CC1`, testing at 6 mg/kg in the data set with Gerbil, jird [5] gave an inhibition in vivo of 60%. In addition, the IC50 on Substance-P receptor [1] worked out at 0.03 nM; at Substance-P receptor [4], 0.17 nM.

Compound `CN(Cc1cc(C(F)(F)F)cc(C(F)(F)F)c1)C(=O)[C@H]1CN(CC2CCCCC2)C[C@@H]1c1ccccc1` gave an IC50 at Substance-P receptor [1] of 62 nM.

Compound `CN(Cc1cc(C(F)(F)F)cc(C(F)(F)F)c1)C(=O)[C@H]1CN(C(=O)N2CCCCC2)C[C@@H]1c1ccccc1` gave an IC50 on Substance-P receptor [1] of 13 nM.

The compound `CN(Cc1cc(C(F)(F)F)cc(C(F)(F)F)c1)C(=O)[C@H]1CN(C(=O)c2ncccn2)C[C@@H]1c1ccccc1` came in with a half-inhibitory concentration (IC50) on Substance-P receptor [1] of 0.84 nM.

`CN(Cc1cc(C(F)(F)F)cc(C(F)(F)F)c1)C(=O)[C@H]1CN(C(=O)c2cnccn2)C[C@@H]1c1ccccc1` returned an IC50 at Substance-P receptor [1] of 0.74 nM.

Consider `CN(Cc1cc(C(F)(F)F)cc(C(F)(F)F)c1)C(=O)[C@H]1CN(C(=O)c2ccncn2)C[C@@H]1c1ccccc1`, for which, on Substance-P receptor [1], the IC50 is 3.4 nM.

For the compound `CC(=O)N1CCC(C(=O)N2C[C@H](C(=O)N(C)Cc3cc(C(F)(F)F)cc(C(F)(F)F)c3)[C@@H](c3ccccc3)C2)CC1` (stereo in doubt; 8c), the ED50 with Gerbil, jird [2] stood at 0.41 mg/kg. For the same compound, in the data set on Gerbil, jird [7], 3 mg/kg produced 29% inhibition in vivo. Also, the half-inhibitory concentration (IC50) at Cytochrome P450 3A4 was found to be 18000 nM; against Cytochrome P450 2C9 it was 26000 nM; against Cytochrome P450 2D6, 24000 nM; at Substance-P receptor [1], 0.42 nM; at Substance-P receptor [4], 4.5 nM. In [8], this compound showed a half-life of 42 min.

In the case of `CC(=O)N1CCC(C(=O)N2C[C@H](C(=O)N(C)Cc3cc(C(F)(F)F)cc(C(F)(F)F)c3)[C@@H](c3ccccc3)C2)CC1` (stereo in doubt; 27), at Substance-P receptor [1], the IC50 worked out at 0.12 nM.

What is called IC50 is the midpoint of a concentration-inhibition curve. The ED50 is the dose at which the effect has come halfway, by size or by number of responders. Broadly, the inhibition in vivo is the percentage by which the read-out fell short of the control. A word on the half-life: it is the time needed for the level to fall by half in the phase considered. Higher therefore signals slow decline.

The record behind these values is ChEMBL document CHEMBL1149712, “Pyrrolidine-carboxamides and oxadiazoles as potent hNK1 antagonists” (Bioorg Med Chem Lett, 2007).
